# miR-122 sensor = blocks miR-122 activity in Huh7 sensor cells | Huh7 miR-122 Renilla luciferase sensor, 48 h; neutral wells = 0, positive control = 100 | activation (reporter increase), % at 12.5 µM | 0.3% of 340,000 active;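 active means mean replicate activation score at least 90 and every replicate individually at or above 90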;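 further: higher luciferase means less miR-122 activity so hits act as miR-122 inhibitors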
# 697 NFkB inh = inhibitors of the PMA/ionomycin-induced NF-kB reporter in 697 B cells; inhibition, % at 4 µM; 697 B-cell NF-kB luciferase reporter, 16 h; 0.33% of 330,000 active; in the data active means inhibition above about 35%
# Jurkat NFkB inh = inhibitors of the PMA/ionomycin-induced NF-kB reporter in Jurkat cells. PMA/ionomycin-induced NF-kB luciferase reporter, luminescence. inhibition, % at 4 µM. 0.53% of 330,000 active; in the data active means inhibition above about 50%
# FGF22 binding = FGF22 (human) thermal shift binding. 1.5% of 340,000 active. recombinant FGF22 thermal shift, SYPRO orange fluorescence; percent of sucrose octasulfate shift, DMSO zero. activity (Tm shift, normalised), % at 9.99 µM. AID 651658. Q9HCT0;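 active means mean Tm shift, scaled 0 neutral to 100 positive control, at about 1.3% or above, every replicate too, limit read from the data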
# Target sequence (Q9HCT0 whole entry, looked up): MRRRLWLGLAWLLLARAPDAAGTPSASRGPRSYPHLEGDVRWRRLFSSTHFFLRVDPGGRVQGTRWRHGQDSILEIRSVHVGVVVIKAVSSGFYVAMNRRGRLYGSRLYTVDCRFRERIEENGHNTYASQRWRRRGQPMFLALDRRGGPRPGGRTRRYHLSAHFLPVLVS
# NR2E3 ag-1 = NR2E3 (human) agonism; inhibition of corepressor binding, % at 4.78 µM; Q9Y5X4; AID 2300; 0.12% of 320,000 active; GST-NR2E3/biotin-RetCOR TR-FRET, 1536-well;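 active means percent inhibition above the cutoff of mean plus 3 SD of all tested compounds, set per screening campaign, cut at about 20% in these data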;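 further: 0% = DMSO wells and 100% = biotin wells as full block of FRET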
# Target sequence (Q9Y5X4 whole entry, looked up): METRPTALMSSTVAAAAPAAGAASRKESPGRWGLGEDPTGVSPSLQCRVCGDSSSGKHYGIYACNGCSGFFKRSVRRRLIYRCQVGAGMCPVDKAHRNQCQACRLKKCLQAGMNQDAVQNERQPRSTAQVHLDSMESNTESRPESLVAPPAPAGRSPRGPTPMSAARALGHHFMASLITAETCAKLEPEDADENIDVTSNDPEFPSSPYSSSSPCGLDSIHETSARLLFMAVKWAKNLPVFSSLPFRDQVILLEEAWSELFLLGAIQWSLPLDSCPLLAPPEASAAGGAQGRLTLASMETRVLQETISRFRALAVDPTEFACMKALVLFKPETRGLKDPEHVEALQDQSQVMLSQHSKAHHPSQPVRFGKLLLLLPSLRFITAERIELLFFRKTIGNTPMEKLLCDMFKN
#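 Format: 1536-well format; test system: GST-NR2E3 and biotin-RetCOR proteins; read-out basis: percent inhibition of TR-FRET ratio; timing: 5 h incubation at 4 °C; detection: time-resolved FRET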
# NR2E3 ag-2 = agonists of human NR2E3 nuclear receptor. AID 602229. CHO-S Gal4-NCOR/VP16-NR2E3 two-hybrid, luciferase. Q9Y5X4. inhibition of corepressor binding, % at 3.98 µM. 0.35% of 360,000 active;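 active means inhibition above the mean of all tested compounds plus 3 SD, cut at about 70% in these data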;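 further: 0% = DMSO with NR2E3 transfected cells and 100% = cells lacking NR2E3 construct; higher means lower luciferase signal from less NR2E3 corepressor binding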
# * marks the source's active call; other numbers are inactive results; · = not tested or not shown; ! = a repeat was not active; [ ] = another dose, or the depositor's remark. Only some compounds are listed: those with a hit (about 2.2% of all), similar ones and a draw of the others.
SMILES,miR-122 sensor,697 NFkB inh,Jurkat NFkB inh,FGF22 binding,NR2E3 ag-1,NR2E3 ag-2
C[C@H]1CCCCO[C@@H](CN(C)Cc2ccc(C(F)(F)F)cc2)[C@@H](C)CN([C@@H](C)CO)C(=O)c2cc(NS(=O)(=O)c3cn(C)cn3)ccc2O1,12[16.7 µM],·,·,0,·,·
CC(C)[C@@H](C)NC(=O)N(C)C[C@@H]1OCc2ccccc2-c2c(n(C)c3ccccc23)C(=O)N([C@H](C)CO)C[C@@H]1C,·,·,·,0,·,·
COc1ccccc1N1CCN(CC(=O)NC(=O)NCc2ccccc2)CC1,1,·,·,43*,·,-4
CN(C)S(=O)(=O)c1cccc(C(=O)OCC(=O)Nc2ccc3c(c2)OCCO3)c1,·,1,-12,0,-1,-11
CC(C)c1ccc(NC(=O)COC(=O)COc2ccccc2)cc1,·,-11,-15,43*,2,-15
COCCNC(=O)C[C@H]1CC[C@@H]2[C@H](COC[C@H](O)CN2Cc2cccc(-c3ccncc3)c2)O1,0[16.7 µM],·,·,0,·,·
Cc1c(Cl)c(C(F)F)nn1CC(=O)NC1C(=O)N2C(C(=O)O)=C(CSc3nnnn3C)CSC12 (stereo not given),·,·,·,0,·,-21
CC1=[N+](C)N(c2ccccc2)C(=O)C1N=Cc1c(Cl)cccc1Cl (stereo not given),·,9,13,43*,-1,5
CCN1CCN(C(=O)c2cc(S(=O)(=O)Nc3ccc(S(C)(=O)=O)cc3)ccc2Cl)CC1,·,6,0,0,2,-2
COCC(=O)Nc1ccc2c(c1)OC[C@H](C)N(C(=O)COC)C[C@H](C)[C@H](OC)CN(C)C2=O,·,·,·,0,·,·
O=C(C[C@H]1C=C[C@@H](NC(=O)Nc2ccccc2)[C@@H](CO)O1)NCc1ccccn1,-5[16.7 µM],·,·,0,·,·
Cc1cc(-c2ccccc2)nc2oc3c(c12)NC(=O)CN(c1ccccc1)C3=O,1,9,1,0,-1,-11
O=C(/C=C/c1ccco1)NC(=S)Nc1ccc(N2CCOCC2)c(Cl)c1,104*,-28,42,·,5,-20
COc1ccc2c(c1)[C@]1(C(=O)N2C)C2=C(CCCC2=O)Oc2cc(C)oc(=O)c21,·,·,·,43*,·,·
CN1CCC(=NNC(=O)C(=O)Nc2ccccc2F)CC1,2,15,5,43*,0,-7
COc1ccc(Cl)cc1N(CC(=O)N1CCCC1)S(=O)(=O)c1ccc(C)cc1,141*,-12,-16,0,4,-16
O=C(O)C[C@H]1c2cc(C(F)(F)F)ccc2S(=O)(=O)N1C1CCCC1,6,17,2,0,3,16
O=S(=O)(NC1CCCCC1)c1cccc(-c2nnc(-c3ccccc3)o2)c1,100*,-13,-10,·,1,-37
O=C(CCCCCCC(=O)c1ccccc1)c1ccccc1,·,0,11,43*,1,-18
Cc1cc(C)cc(N(C(=O)c2sc(C)nc2C)C(C(=O)NCc2ccco2)c2ccccc2)c1 (stereo not given),3,4,-9,0,6,-16
CC(=O)N1[C@@H]2Cn3c(ccc(C4=CCCC4)c3=O)[C@H]1[C@@H](C(=O)N[C@@H](C)c1ccccc1)[C@@H]2CO,-6[16.7 µM],·,·,·,·,·
C[C@@H]1CN([C@@H](C)CO)S(=O)(=O)c2ccc(C#Cc3ccncc3)cc2O[C@H]1CN(C)C(=O)C1CCC1,0[16.7 µM],·,·,0,·,·
CN1C(=O)c2cc(NC(=O)Cc3ccccc3)ccc2OC[C@@H]2O[C@@H](CC(=O)NCC3CC3)CC[C@@H]21,183*[16.7 µM],·,·,0,·,·
C[C@H](CO)N1C[C@H](C)[C@@H](CN(C)Cc2ccc(Cl)c(Cl)c2)Oc2c(NC(=O)C3CC3)cccc2C1=O,114*[16.7 µM],16,3,0,·,4
O=C(C[C@H]1CC[C@@H]2[C@H](COC[C@@H](O)CN2C(=O)c2cccnc2)O1)NCc1ccc(-c2ccccc2)cc1,-2[16.7 µM],·,·,0,·,·
SMILES,miR-122 sensor,697 NFkB inh,Jurkat NFkB inh,FGF22 binding,NR2E3 ag-1,NR2E3 ag-2
CC1(c2cccc(Br)c2)NC(=O)NC1=O (stereo not given),-2,19,20,0,3,-4
Cc1cc(OC2CCCCC2)nc(NCc2ccccc2)n1,-1,-21,28,0,0,-26
Cc1cc(C)nc(SCCn2c(N3CC(C)OC(C)C3)nc3c2c(=O)n(C)c(=O)n3C)n1 (stereo not given),·,-21,-7,44*,1,7
Fc1ccc(Nc2c3c(nc4ccccc24)CCC3)cc1,3,-27,10,1.5*,3,37
C[C@H](CO)N1C[C@H](C)[C@@H](CN(C)Cc2ccc(Cl)c(Cl)c2)Oc2c(NS(=O)(=O)c3cccs3)cccc2C1=O,95*!,12,0,0,·,-11
CC(=O)Nc1ccc(S(=O)(=O)N2CCN(Cc3ccccn3)CC2)cc1,-5,10,7,·,4,-15
CC(=O)Nc1ccc(NS(=O)(=O)c2ccc3ccccc3c2)cc1,105*,10,-8,·,-3,15
O=C(Nc1cc(Cl)ccc1Cl)c1ccco1,-5,-8,2,0,-3,-38
CN(C)/C=N/S(=O)(=O)c1ccc(Cl)cc1,3,10,7,43*,1,-2
Cc1nn(-c2cccc(C(F)(F)F)c2)c(Cl)c1/C=N/Nc1cccc(C(=O)O)c1,·,·,·,0,3,-144
C[C@H](CO)N1C[C@H](C)[C@H](CN(C)Cc2ccncc2)Oc2ccc(NS(C)(=O)=O)cc2C1=O,-4[16.7 µM],·,·,0,·,·
O=C(Cn1cc2c(n1)CCCCC2)NC1CCN(Cc2ccccc2)CC1,·,-3,24,43*,-2,-19
Cc1nn(C)c(C)c1CN(C)C(=O)c1nn2c(c1Br)NC(c1cccs1)CC2C(F)(F)F (stereo not given),18,11,6,0,2,-20
COC(=O)C[C@H]1CC[C@H]2[C@H](COc3ccc(NC(=O)Nc4cccc(F)c4)cc3C(=O)N2C)O1,-8[16.7 µM],·,·,-1,·,·
Cc1cc(C)cc(NC(=S)NCCSc2ccc(Cl)cc2)c1,·,-1,-9,44*,4,3
C[C@@H]1CCCCO[C@H](CN(C)Cc2ccncc2)[C@H](C)CN([C@@H](C)CO)C(=O)c2cc(NC(=O)Cc3ccccc3)ccc2O1,5[16.7 µM],·,·,0,·,·
C[C@@H]1CCCCO[C@@H](CN(C)CC2CCCCC2)[C@H](C)CN([C@@H](C)CO)C(=O)c2cc(NC(=O)Nc3ccc4c(c3)OCO4)ccc2O1,-1[16.7 µM],·,·,1.4*,·,·
C[C@@H]1CN([C@@H](C)CO)C(=O)c2cc(NS(=O)(=O)c3cn(C)cn3)ccc2O[C@@H](C)CCCCO[C@@H]1CN(C)Cc1ccc2c(c1)OCO2,6[16.7 µM],·,·,0,·,·
Nc1ccc(C2=Nc3cccc4cccc(c34)N2)cc1,-1,·,·,43*,·,13
O=C(/C=C/c1cc(Br)ccc1O)c1ccco1,195*,-9,11,0,1,-12
C[C@@H]1CN([C@@H](C)CO)C(=O)c2cc(-c3ccccc3F)cnc2O[C@@H]1CN(C)C(=O)C1CCC1,0[16.7 µM],·,·,0,·,·
O=C(c1ccccc1F)N1CC[C@@H]2[C@@H](CO)Nc3ccc(Br)cc3[C@@H]21,22[16.7 µM],·,·,0,·,·
CCc1cc(CNC(=O)CCc2nnc(CCCc3ccccc3)o2)on1,2,-61,-57,0,3,-120
OC(CNC1Cc2ccccc2C1)COc1ccc(Cl)cc1 (stereo not given),·,16,-6,0,1,1
COc1cc(NC(=O)COc2ccccc2)c(OC)cc1NC(C)=O,·,-8,6,43*,-1,-13

# Assay outcomes from PubChem.
